Experiment [1] deals with Escherichia coli. The experiment is described as follows: Antibacterial activity against Escherichia coli KCTC 1924 after 24 hrs by two-fold serial dilution method. It counts as functional. Particulars: KCTC 1924, 24 h. The method in brief: (§1)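 Broth microdilution in Mueller-Hinton broth over final concentrations of 64–0.5. Bacteria were grown to mid-log phase and diluted 1000-fold, then inoculated at 10⁵ CFU/mL. Compounds were dissolved in DMSO, with final DMSO at most 0.05%. Plates were incubated 24 h at 37 °C and growth read as absorbance at 650 nm. MIC is the concentration giving complete growth inhibition. Three independent runs.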

Experiment [2] deals with Staphylococcus aureus. The experiment is described as follows: Antibacterial activity against Staphylococcus aureus RN4220 after 24 hrs by two-fold serial dilution method. It counts as functional. Conditions: RN4220, 24 h. The method in brief: (§2)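 Broth microdilution in Mueller-Hinton broth. Bacteria grown to mid-log phase, diluted 1000-fold, and inoculated at 10⁵ CFU/mL. Test compounds in DMSO, final DMSO not above 0.05%, final concentrations 64-0.5 µg/mL. Incubation 24 h at 37 °C, growth read as absorbance at 650 nm. MIC taken as the lowest concentration giving complete growth inhibition. Run three times.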

Experiment [3] relates to Candida albicans. Nature of the experiment: Antifungal activity against Candida albicans 7535 by two-fold serial dilution method. Format: functional.
Experiment [4] deals with Staphylococcus aureus. Nature of the experiment: Antibacterial activity against methicillin-resistant Staphylococcus aureus CCARM 3506 after 24 hrs by two-fold serial dilution method. It counts as functional. Conditions: CCARM 3506, 24 h. Summed up:
as §2

The subject of experiment [5] is Salmonella typhimurium. The experiment is described as follows: Antibacterial activity against Salmonella typhimurium 2421 after 24 hrs by two-fold serial dilution method. Conditions: Salmonella enterica, 2421, 24 h. Format: functional, Salmonella enterica subsp. enterica serovar Typhimurium. Summed up:
as §1

Experiment [6] deals with Pseudomonas aeruginosa. Nature of the experiment: Antibacterial activity against Pseudomonas aeruginosa 2742 after 24 hrs by two-fold serial dilution method. Format: functional. Particulars: Pseudomonas aeruginosa, 2742, 24 h. The method in brief:
as §1

Experiment [7] deals with Staphylococcus aureus. Nature of the experiment: Antibacterial activity against methicillin-resistant Staphylococcus aureus CCARM 3167 after 24 hrs by two-fold serial dilution method. It counts as functional. Conditions: CCARM 3167, 24 h. The method in brief: as §2
Experiment [8] relates to Staphylococcus aureus. Nature of the experiment: Antibacterial activity against quinolone-resistant Staphylococcus aureus CCARM 3519 after 24 hrs by two-fold serial dilution method. Particulars: CCARM 3519, 24 h. Format: functional. Summed up: as §2
The subject of experiment [9] is Escherichia coli. The experiment is described as follows: Ratio of moxifloxacin MIC to compound MIC for Escherichia coli CCARM 1356 after 24 hrs by two-fold serial dilution method. Format: functional.
Experiment [10] has as its system Streptococcus mutans. Nature of the experiment: Antibacterial activity against Streptococcus mutans 3065 after 24 hrs by two-fold serial dilution method. Particulars: Streptococcus mutans, 3065, 24 h. Format: functional. The method in brief:
as §1

Experiment [11] concerns Mus musculus. The experiment is described as follows: Antiinflammatory activity in mouse assessed as inhibition of xylene-induced ear edema at 50 mg/kg, ip administered 30 mins before xylene challenge relative to control. It counts as functional. Summed up: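 Mice received compound freshly dissolved in DMSO, 50 mg/kg ip at 0.05 mL/20 g body weight; vehicle controls got DMSO alone. After 30 min, 20 µL xylene was applied to the right ear. After a further 30 min, 7 mm plugs were cut from treated and untreated ears and edema taken as their weight difference. Result is % edema reduction versus vehicle controls.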

Experiment [12] deals with Staphylococcus aureus. Nature of the experiment: Antibacterial activity against Staphylococcus aureus 209 after 24 hrs by two-fold serial dilution method. It counts as functional. Conditions: Staphylococcus aureus, 209, 24 h. The method in brief: as §2
Experiment [13] concerns Pseudomonas aeruginosa. The experiment is described as follows: Antibacterial activity against Pseudomonas aeruginosa 2004 after 24 hrs by two-fold serial dilution method. It counts as functional. Conditions: Pseudomonas aeruginosa, 2004, 24 h. The method in brief: as §1
Experiment [14] has as its system Staphylococcus aureus. The experiment is described as follows: Antibacterial activity against Staphylococcus aureus 503 after 24 hrs by two-fold serial dilution method. Particulars: Staphylococcus aureus, 503, 24 h. Format: functional. The method in brief: as §2
In experiment [15] the test system is Staphylococcus aureus. The experiment is described as follows: Antibacterial activity against quinolone-resistant Staphylococcus aureus CCARM 3505 after 24 hrs by two-fold serial dilution method. Conditions: CCARM 3505, 24 h. Format: functional. The method in brief:
as §2

Experiment [16] deals with Escherichia coli. The experiment is described as follows: Antibacterial activity against Escherichia coli CCARM 1356 after 24 hrs by two-fold serial dilution method. It counts as functional. Conditions: CCARM 1356, 24 h. Summed up:
as §1

The subject of experiment [17] is Staphylococcus aureus. Nature of the experiment: Ratio of moxifloxacin MIC to compound MIC for quinolone-resistant Staphylococcus aureus CCARM 3519 after 24 hrs by two-fold serial dilution method. It counts as functional.
For experiment [18], the system named is Staphylococcus aureus. Nature of the experiment: Ratio of moxifloxacin MIC to compound MIC for quinolone-resistant Staphylococcus aureus CCARM 3505 after 24 hrs by two-fold serial dilution method. It counts as functional.
In experiment [19] the test system is Staphylococcus aureus. Nature of the experiment: Ratio of gatifloxacin MIC to compound MIC for quinolone-resistant Staphylococcus aureus CCARM 3519 after 24 hrs by two-fold serial dilution method. It counts as functional.
Experiment [20] relates to Staphylococcus aureus. Nature of the experiment: Ratio of gatifloxacin MIC to compound MIC for quinolone-resistant Staphylococcus aureus CCARM 3505 after 24 hrs by two-fold serial dilution method. Format: functional.

Each structure is given as a SMILES string. In brackets after ≈: the same amount, converted by molar mass.

For orientation: MIC means the lowest concentration found to suppress growth. Read a high MIC as weaker potency. As a reminder, the inhibition in vivo is how much of the control response was suppressed. `Cc1ccc(-c2nn(-c3ccc([N+](=O)[O-])cc3[N+](=O)[O-])cc2/C=N/NC(=N)N)c(C)c1`: the MIC is 2 µg/mL (≈ 4.73 µM) in experiment [1]; 2 µg/mL (≈ 4.73 µM) in experiment [2]; 2 µg/mL (≈ 4.73 µM) in experiment [3]; 2 µg/mL (≈ 4.73 µM) in experiment [4]; 8 µg/mL (≈ 18.9 µM) in experiment [5]; over 64 µg/mL in experiment [6]. The MIC is 2 µg/mL (≈ 4.73 µM) in [7]; 4 µg/mL (≈ 9.47 µM) in experiment [8]; 4 µg/mL (≈ 9.47 µM) in experiment [10]; 4 µg/mL (≈ 9.47 µM) in experiment [12]; over 64 µg/mL in [13]; 4 µg/mL (≈ 9.47 µM) in experiment [14]. Also, the minimal inhibitory concentration (MIC) in experiment [15] was 2 µg/mL (≈ 4.73 µM); in experiment [16], 8 µg/mL (≈ 18.9 µM). The Ratio in [9] came out at 16. For the same compound, in experiment [11], the inhibition in vivo at 50 mg/kg turned out to be 79.6%.

Turning to `Cc1ccc(-c2nn(-c3ccc([N+](=O)[O-])cc3[N+](=O)[O-])cc2/C=N/NC(=N)N)cc1`, the MIC was 2 µg/mL (≈ 4.9 µM) in experiment [1]; 2 µg/mL (≈ 4.9 µM) in experiment [2]; 2 µg/mL (≈ 4.9 µM) in [3]; 2 µg/mL (≈ 4.9 µM) in [4]; 4 µg/mL (≈ 9.79 µM) in experiment [5]; over 64 µg/mL in experiment [6]. Besides, the MIC was 2 µg/mL (≈ 4.9 µM) in [7]; 2 µg/mL (≈ 4.9 µM) in experiment [8]; 4 µg/mL (≈ 9.79 µM) in [10]; 2 µg/mL (≈ 4.9 µM) in [12]; over 64 µg/mL in experiment [13]; 2 µg/mL (≈ 4.9 µM) in [14]. Besides, the figures for the MIC in experiment [15] and in experiment [16] were 2 µg/mL (≈ 4.9 µM) and 4 µg/mL (≈ 9.79 µM), respectively. Moreover, the Ratio in [17], in [18] and in experiment [19] was 2 each time. The inhibition in vivo at 50 mg/kg in experiment [11] turned out to be 87.4%.

Take `N=C(N)N/N=C/c1cn(-c2ccc([N+](=O)[O-])cc2[N+](=O)[O-])nc1-c1ccc(Cl)cc1Cl`: the MIC in [1] is 2 µg/mL (≈ 4.32 µM); in [2], 2 µg/mL (≈ 4.32 µM); in [3], 2 µg/mL (≈ 4.32 µM); in experiment [4], 2 µg/mL (≈ 4.32 µM); in experiment [5], 8 µg/mL (≈ 17.3 µM); in [6] it was over 64 µg/mL. Besides, the MIC is 2 µg/mL (≈ 4.32 µM) in experiment [7]; 2 µg/mL (≈ 4.32 µM) in experiment [8]; 4 µg/mL (≈ 8.63 µM) in experiment [10]; 2 µg/mL (≈ 4.32 µM) in experiment [12]; over 64 µg/mL in experiment [13]; 2 µg/mL (≈ 4.32 µM) in experiment [14]. Besides, the MIC in [15] was determined as 2 µg/mL (≈ 4.32 µM); in [16], 8 µg/mL (≈ 17.3 µM). Besides, the Ratio in experiment [20] came to 4; in [9], 16; in experiment [18], 2; in experiment [19], 2. In experiment [11], the inhibition in vivo at 50 mg/kg stood at 61.9%.

On to `COc1ccc(-c2nn(-c3ccc([N+](=O)[O-])cc3[N+](=O)[O-])cc2/C=N/NC(=N)N)cc1`, for which the minimum inhibitory concentration (MIC) in experiment [1] was 4 µg/mL (≈ 9.43 µM); in [2] it was 4 µg/mL (≈ 9.43 µM); in experiment [3], 2 µg/mL (≈ 4.71 µM); in experiment [4] it was 2 µg/mL (≈ 4.71 µM); in experiment [5] it was 8 µg/mL (≈ 18.9 µM); in experiment [6] it was over 64 µg/mL. Further, the MIC in [7] is 4 µg/mL (≈ 9.43 µM); in experiment [8], 4 µg/mL (≈ 9.43 µM); in experiment [10], 8 µg/mL (≈ 18.9 µM); in experiment [12] it was 4 µg/mL (≈ 9.43 µM); in [13] it was over 64 µg/mL; in experiment [14], 4 µg/mL (≈ 9.43 µM). The results for the minimum inhibitory concentration (MIC) in [15] and in experiment [16] were 4 µg/mL (≈ 9.43 µM) and 8 µg/mL (≈ 18.9 µM), respectively. The Ratio in [9] is on record as 16. Moreover, the inhibition in vivo at 50 mg/kg in [11] worked out at 86.5%.

Consider `Cc1cccc(-c2nn(-c3ccc([N+](=O)[O-])cc3[N+](=O)[O-])cc2/C=N/NC(=N)N)c1`, for which the MIC in [1] is 2 µg/mL (≈ 4.9 µM); in [2] it was 2 µg/mL (≈ 4.9 µM); in [3], 2 µg/mL (≈ 4.9 µM); in experiment [4], 2 µg/mL (≈ 4.9 µM); in [5] it was 8 µg/mL (≈ 19.6 µM); in experiment [6], over 64 µg/mL. For the same compound, the minimum inhibitory concentration (MIC) in experiment [7] is 2 µg/mL (≈ 4.9 µM); in [8] it was 4 µg/mL (≈ 9.79 µM); in [10], 4 µg/mL (≈ 9.79 µM); in experiment [12], 2 µg/mL (≈ 4.9 µM); in experiment [13], over 64 µg/mL; in experiment [14] it was 2 µg/mL (≈ 4.9 µM). The values for the MIC in experiment [15] and in experiment [16] were 2 µg/mL (≈ 4.9 µM) and 8 µg/mL (≈ 19.6 µM), respectively. Further, in experiment [9], the Ratio amounted to 16. The inhibition in vivo at 50 mg/kg in [11] was found to be 76.9%.
